Source: ChEMBL document CHEMBL1122171, “Hypobetalipoproteinemic agents. 3. Variation of the polycyclic portion of 4-(1-adamantyloxy)aniline” (1982)

Tests used:
Type in all cases: functional
Rattus norvegicus [1] = assay: Hypobetalipoproteinemic activity was determined in diet-induced hypercholesterolemic rats at a dose of 0.18 (mmol/kg)/day (total cholesterol level was determined)
Procedure, shortened: (§1)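 Cholesterol-cholic acid fed rats given each compound at 50 (mg/kg)/day in 0.25% aqueous methylcellulose vehicle. Serum total cholesterol, heparin precipitating lipoproteins (HPL) and HPL/cholesterol ratio measured. Values expressed as T/C, the treated-group mean divided by the control mean. Significance vs control set at p < 0.05. Food intake and weight gain monitored. Active compounds retested for confirmation.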

Rattus norvegicus [2] = assay: Hypobetalipoproteinemic activity was determined in diet-induced hypercholesterolemic rats at a dose of 0.18 (mmol/kg)/day (heparin precipitating lipoproteins level was determined); procedure, shortened: as §1
[3] = Ratio of heparin precipitating lipoproteins level to cholesterol level was determined; procedure, shortened: as §1
Rattus norvegicus [4] = assay: Hypobetalipoproteinemic activity was determined in diet-induced hypercholesterolemic rats at a dose of 0.17 (mmol/kg)/day (heparin precipitating lipoproteins level was determined); procedure, shortened: as §1
Rattus norvegicus [5] = assay: Hypobetalipoproteinemic activity was determined in diet-induced hypercholesterolemic rats at a dose of 0.17 (mmol/kg)/day (total cholesterol level was determined); procedure, shortened: as §1
Rattus norvegicus [6] = assay: Hypobetalipoproteinemic activity was determined in diet-induced hypercholesterolemic rats at a dose of 0.22 (mmol/kg)/day (total cholesterol level was determined); procedure, shortened: as §1
Rattus norvegicus [7] = assay: Hypobetalipoproteinemic activity was determined in diet-induced hypercholesterolemic rats at a dose of 0.22 (mmol/kg)/day (heparin precipitating lipoproteins level was determined); procedure, shortened: as §1
Rattus norvegicus [8] = assay: Hypobetalipoproteinemic activity was determined in diet-induced hypercholesterolemic rats at a dose of 0.19 (mmol/kg)/day (heparin precipitating lipoproteins level was determined); procedure, shortened: as §1
Rattus norvegicus [9] = assay: Hypobetalipoproteinemic activity was determined in diet-induced hypercholesterolemic rats at a dose of 0.19 (mmol/kg)/day (total cholesterol level was determined); procedure, shortened: as §1

| Compound | Ratio [3] | T/C (Rattus norvegicus [4]) | T/C (Rattus norvegicus [5]) | other results |
| --- | --- | --- | --- | --- |
| Cl.Nc1ccc(OC23CCCCC2CCCC3)cc1 (stereo in doubt; 17) | – | – | – | T/C (Rattus norvegicus [1]): 1.38; T/C (Rattus norvegicus [2]): 1.24 |
| Nc1ccc(OC23CCCCC2CCCC3)cc1 (stereo in doubt; 17) | 0.9 | – | – | – |
| Cl.Nc1ccc(OC23CCCCC2CCCC3)cc1 (stereo in doubt; 14) | – | – | – | T/C (Rattus norvegicus [1]): 0.92; T/C (Rattus norvegicus [2]): 0.89 |
| Nc1ccc(OC23CC4C5CC6CC4C(C2)C(C6)C5C3)cc1 | 0.62 | 0.19 | 0.31 | – |
| CCCC(C)(C)Oc1ccc(N)cc1.Cl | 0.92 | – | – | T/C (Rattus norvegicus [6]): 0.84; T/C (Rattus norvegicus [7]): 0.78 |
| Nc1ccc(OC23CCCCC2CCCC3)cc1 (stereo in doubt; 14) | 0.97 | – | – | – |
| CCCCCC(C)(C)Oc1ccc(N)cc1.Cl | 0.94 | – | – | T/C (Rattus norvegicus [8]): 0.96; T/C (Rattus norvegicus [9]): 1.02 |
| CCCCCCCC(C)(C)Oc1ccc(N)cc1.Cl | 0.86 | 0.84 | 0.98 | – |
| Nc1ccc(OC23CC4CC5C6CC(CC52)CC3C6C4)cc1 | 0.66 | 0.35 | 0.53 | – |
